Measurements as given in ChEMBL document CHEMBL4680269, “N-benzylpiperidinol derivatives as novel USP7 inhibitors: Structure-activity relationships and X-ray crystallographic studies” (Eur J Med Chem, 2020).
pIC50: −log10 of the molar value. Active and inactive are the calls of the source. No cut-off for these calls is given here.

How the values were obtained:
RS4-11 [1] = assay: Induction of cell cycle arrest in human RS4-11 cells assessed as G2/M phase at 1 uM incubated for 48 hrs by PI staining based flow cytometry analysis (reference value: 21.5 %); type: functional
RS4-11 [2] = assay: Induction of cell cycle arrest in human RS4-11 cells assessed as S phase at 1 uM incubated for 72 hrs by PI staining based flow cytometry analysis (reference value: 33.9 %); type: functional
RS4-11 [3] = assay: Induction of apoptosis in human RS4-11 cells assessed as viable cells at 1 uM incubated for 48 hrs by annexin V-FITC and PI staining based flow cytometry analysis (reference value: 92.2 %); type: functional; settings: read-out: Activity
RS4-11 [4] = assay: Effect on USP7 expression in human RS4-11 cells at 0.1 to 1 uM incubated for 24 hrs by Western blot analysis; type: functional, cell-based; settings: dose 0.1-1 µM
Procedure, shortened: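 RS4;11 cells treated for 24 h with compound at varying concentrations, reference inhibitor at 1 μM, or DMSO. USP7, DNMT1, MDM2, p53 and p21 protein levels assessed by Western blot.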

RS4-11 [5] = assay: Induction of apoptosis in human RS4-11 cells assessed as early apoptotic cells at 1 uM incubated for 72 hrs by annexin V-FITC and PI staining based flow cytometry analysis (reference value: 1.12 %); type: functional
RS4-11 [6] = assay: Induction of apoptosis in human RS4-11 cells assessed as viable cells at 1 uM incubated for 24 hrs by annexin V-FITC and PI staining based flow cytometry analysis (reference value: 92.2 %); type: functional; settings: read-out: Activity
RS4-11 [7] = assay: Induction of cell cycle arrest in human RS4-11 cells assessed as G2/M phase at 1 uM incubated for 72 hrs by PI staining based flow cytometry analysis (reference value: 21.5 %); type: functional
RS4-11 [8] = assay: Induction of apoptosis in human RS4-11 cells assessed as late apoptotic cells at 1 uM incubated for 72 hrs by annexin V-FITC and PI staining based flow cytometry analysis (reference value: 6.11 %); type: functional
RS4-11 [9] = assay: Induction of apoptosis in human RS4-11 cells assessed as necrotic cells at 1 uM incubated for 72 hrs by annexin V-FITC and PI staining based flow cytometry analysis (reference value: 0.53 %); type: functional
RS4-11 [10] = assay: Induction of cell cycle arrest in human RS4-11 cells assessed as G2/M phase at 1 uM incubated for 24 hrs by PI staining based flow cytometry analysis (reference value: 21.5 %); type: functional
RS4-11 [11] = assay: Induction of cell cycle arrest in human RS4-11 cells assessed as subG phase at 1 uM incubated for 48 hrs by PI staining based flow cytometry analysis (reference value: 0.2 %); type: functional
RS4-11 [12] = assay: Induction of cell cycle arrest in human RS4-11 cells assessed as S phase at 1 uM incubated for 48 hrs by PI staining based flow cytometry analysis (reference value: 33.9 %); type: functional
Huh-7 = assay: Antiproliferative activity against human HuH-7 cells assessed as reduction in cell viability incubated for 3 days by cell-titer glo assay; type: functional, cell-based; settings: Huh-7, 72 h
Procedure, shortened: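 Cells seeded in 96-well plates (RS4;11 5000 cells/well; HCT-116, Huh7, K562, NB4 2000 cells/well), dosed after 24 h with a range of compound concentrations for 3 days. Viability read by CellTiter-Glo luminescence; IC50 from curve fitting.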

With COC(=O)c1ccc(CN2CCC(O)(Cn3cnc4c(-c5ccc(CN)cc5)n(C)nc4c3=O)CC2)c(Cl)c1.O=C(O)C(F)(F)F.O=C(O)C(F)(F)F the Activity (RS4-11 [1]) was 11.7%, the Activity (RS4-11 [2]) was 33.4% and the viability at 1 µM (RS4-11 [3]) was 71.8%. The inhibition (RS4-11 [4]) was “Active”, the Activity (RS4-11 [5]) was 3.18% and the viability at 1 µM (RS4-11 [6]) was 84.7%. It also gave an Activity (RS4-11 [7]) of 8%, an Activity (RS4-11 [8]) of 39% and an Activity (RS4-11 [9]) of 0.94%. For the same molecule, the Activity (RS4-11 [10]) was 20.6%, the Activity (RS4-11 [11]) was 9.9% and the Activity (RS4-11 [12]) was 28.2%. The pIC50 (Huh-7) was 5.44.
